Assay results taken from ChEMBL document CHEMBL3286244, “Chlorpheniramine Analogues Reverse Chloroquine Resistance in Plasmodium falciparum by Inhibiting PfCRT” (ACS Med Chem Lett, 2014).
Active and inactive are the calls of the source. No cut-off for these calls is given here.

Experiments:
[1] = target: T1, Chloroquine resistance transporter (Plasmodium falciparum) (UniProt Q9N623); test: Inhibition of chloroquine-resistant Plasmodium falciparum Dd2 CRT expressed in Xenopus laevis oocytes plasma membrane assessed as reduction of [3H]-chloroquine transportation at 100 uM after 1 to 2 hrs; type: cell-based
T1 sequence (whole entry): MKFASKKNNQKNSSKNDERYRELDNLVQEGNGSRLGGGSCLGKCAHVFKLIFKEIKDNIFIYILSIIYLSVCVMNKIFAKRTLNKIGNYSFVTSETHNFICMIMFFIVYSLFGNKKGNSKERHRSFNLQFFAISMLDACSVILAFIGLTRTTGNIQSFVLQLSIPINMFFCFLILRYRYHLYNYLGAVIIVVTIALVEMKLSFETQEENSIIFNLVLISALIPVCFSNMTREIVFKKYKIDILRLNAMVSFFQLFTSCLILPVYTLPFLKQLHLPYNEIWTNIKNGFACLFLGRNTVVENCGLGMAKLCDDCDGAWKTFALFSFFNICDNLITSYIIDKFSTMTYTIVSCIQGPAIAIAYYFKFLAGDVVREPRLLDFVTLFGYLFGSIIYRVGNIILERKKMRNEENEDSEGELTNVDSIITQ
In short: (§1)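 Xenopus oocytes expressing PfCRT of the CQ-resistant (PfCRTCQR) or CQ-sensitive (PfCRTCQS) form. [3H]CQ uptake measured in the presence of reverser at 100 μM extracellular.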

[2] = target: T1, Chloroquine resistance transporter (Plasmodium falciparum); test: Inhibition of chloroquine-sensitive Plasmodium falciparum D10 CRT expressed in Xenopus laevis oocytes plasma membrane assessed as reduction of [3H]-chloroquine transportation at 100 uM after 1 to 2 hrs; type: cell-based; in short: as §1
[3] = target: T1, Chloroquine resistance transporter (Plasmodium falciparum); test: Inhibition of CTR in Plasmodium falciparum C2GC03 expressing wild-type pfcrt allele assessed as increase of accumulation of [3H]-chloroquine level at 1 uM after 1 hr
In short: (§2)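 Isogenic pfcrt transfectant lines C2GCO3 (wild-type allele), C4Dd2 and C67G8 (CQ-resistance alleles from Dd2 or 7G8). CQ accumulation ratio measured with and without reverser. Expressed as fold increase in accumulation ratio over control.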

[4] = target: T1, Chloroquine resistance transporter (Plasmodium falciparum); test: Inhibition of CTR in Plasmodium falciparum C67G8 expressing chloroquine-resistance-conferring pfcrt alleles assessed as increase of accumulation of [3H]-chloroquine level at 1 uM after 1 hr relative to control; in short: as §2
Plasmodium falciparum [5] = test: Antiplasmodial activity against Plasmodium falciparum C2GC03 expressing wild-type pfcrt allele assessed as parasite growth at 800 nM after 72 hrs by SYBR Green I-based fluorescence assay relative to control; type: functional
In short: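 Isogenic pfcrt transfectant parasite line C2GCO3 (wild-type pfcrt allele) was grown in a proliferation assay with the test compound at 800 nM and no chloroquine. Proliferation is expressed relative to untreated control.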

[6] = target: T1, Chloroquine resistance transporter (Plasmodium falciparum); test: Inhibition of CTR in Plasmodium falciparum C4Dd2 expressing chloroquine-resistance-conferring pfcrt alleles assessed as increase of accumulation of [3H]-chloroquine level at 1 uM after 1 hr relative to control; in short: as §2
Plasmodium falciparum [7] = test: Antiplasmodial activity against Plasmodium falciparum C67G8 expressing chloroquine-resistance-conferring pfcrt alleles assessed as parasite growth at 800 nM after 72 hrs by SYBR Green I-based fluorescence assay relative to control; type: functional
In short: (§3)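 Isogenic pfcrt transfectant lines (C2GCO3 wild-type allele; C4Dd2 and C67G8 carrying CQ-resistance-conferring alleles from Dd2 or 7G8). Parasite proliferation measured in the absence of CQ with test compound at 800 nM and expressed relative to untreated control.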

Plasmodium falciparum [8] = test: Antiplasmodial activity against Plasmodium falciparum C4Dd2 expressing chloroquine-resistance-conferring pfcrt alleles assessed as parasite growth at 800 nM after 72 hrs by SYBR Green I-based fluorescence assay relative to control; type: functional; in short: as §3
Plasmodium falciparum [9] = test: Response modification index, ratio of IC50 for Plasmodium falciparum C4Dd2 expressing chloroquine-resistance-conferring pfcrt alleles in presence of drug to IC50 for Plasmodium falciparum C4Dd2 expressing chloroquine-resistance-conferring pfcrt alleles in absence of 800 nM of drug; type: functional
In short: (§4)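 Proliferation assays on isogenic pfcrt transfectant lines (C4Dd2, C67G8). CQ IC50 determined with and without 800 nM test compound. RMI calculated as CQ IC50 with compound divided by CQ IC50 without compound.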

[10] = target: Chloroquine resistance transporter (Plasmodium falciparum, UniProt Q9N623); test: Inhibition of chloroquine-resistant Plasmodium falciparum Dd2 CRT expressed in Xenopus laevis oocytes plasma membrane assessed as reduction of [3H]-chloroquine transportation after 1 to 2 hrs; type: cell-based
In short: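 Xenopus oocytes expressing PfCRTCQR. Inhibition of [3H]CQ uptake measured over a range of reverser concentrations. IC50 derived from concentration-response data, reported as mean ± SEM.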

Plasmodium falciparum [11] = test: Response modification index, ratio of IC50 for Plasmodium falciparum C67G8 expressing chloroquine-resistance-conferring pfcrt alleles in presence of drug to IC50 for Plasmodium falciparum C67G8 expressing chloroquine-resistance-conferring pfcrt alleles in absence of 800 nM of drug; type: functional; in short: as §4
Plasmodium falciparum [12] = test: Response modification index, ratio of IC50 for Plasmodium falciparum C2GC03 expressing wild-type pfcrt allele in presence of drug to IC50 for Plasmodium falciparum C2GC03 expressing wild-type pfcrt allele in absence of 800 nM of drug; type: functional
In short: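 In a parasite proliferation assay on the isogenic pfcrt transfectant line C2GCO3 (wild-type allele), chloroquine IC50 was measured with and without the test compound at 800 nM. RMI is chloroquine IC50 with the compound divided by chloroquine IC50 without it.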

SMILES | inhibition [1] | inhibition [2] | inhibition [3] | other results
CN(C)CC/C=C(\c1ccc(Cl)cc1)c1ccccn1 | inactive | inactive | inactive | –
CN(C)CCC/C=C(/c1ccc(Cl)cc1)c1ccccn1 | inactive | inactive | inactive | –
COc1ccc(CCN(C)CCCC(C#N)(c2ccc(OC)c(OC)c2)C(C)C)cc1OC (stereo not given) | Active | – | inactive | fold change (FC) [4]: 1.9; Activity (Plasmodium falciparum [5]): 43%; fold change (FC) [6]: 3.1; Activity (Plasmodium falciparum [7]): 55%; Activity (Plasmodium falciparum [8]): 46%
CN(C)CC/C=C(\c1cccc(Cl)c1)c1ccccn1 | inactive | inactive | inactive | –
CN(C)CCCC(c1ccccc1)c1ccccn1 (racemic) | inactive | inactive | inactive | –
CN(C)CCC(c1cccc(Cl)c1)c1ccccn1 (racemic) | inactive | inactive | inactive | Activity (Plasmodium falciparum [5]): 99%; Ratio IC50 (Plasmodium falciparum [9]): 0.27; IC50 [10]: 63 µM; Ratio IC50 (Plasmodium falciparum [11]): 0.35; Activity (Plasmodium falciparum [7]): 74%; Activity (Plasmodium falciparum [8]): 75%; Ratio IC50 (Plasmodium falciparum [12]): 0.99
CCN(CC)C/C=C(\c1ccc(Cl)cc1)c1ccccn1 | inactive | inactive | inactive | fold change (FC) [4]: 1.4; Activity (Plasmodium falciparum [5]): 100%; Ratio IC50 (Plasmodium falciparum [9]): 0.49; IC50 [10]: 321 µM; Ratio IC50 (Plasmodium falciparum [11]): 0.69; fold change (FC) [6]: 1.6; Activity (Plasmodium falciparum [7]): 90%; Activity (Plasmodium falciparum [8]): 84%; Ratio IC50 (Plasmodium falciparum [12]): 1.01
CN(C)CCCCC(c1ccc(Cl)cc1)c1ccccn1 (racemic) | inactive | inactive | inactive | fold change (FC) [4]: 1.8; Activity (Plasmodium falciparum [5]): 100%; Ratio IC50 (Plasmodium falciparum [9]): 0.28; IC50 [10]: 180 µM; Ratio IC50 (Plasmodium falciparum [11]): 0.39; fold change (FC) [6]: 2.4; Activity (Plasmodium falciparum [7]): 79%; Activity (Plasmodium falciparum [8]): 74%; Ratio IC50 (Plasmodium falciparum [12]): 0.92
CN(C)C/C=C(\c1cccc(Cl)c1)c1ccccn1 | inactive | inactive | inactive | –
CN(C)CCCC(c1ccncc1)c1cccc(Cl)c1 (racemic) | inactive | inactive | inactive | –
CCN(CC)C/C=C(/c1ccc(Cl)cc1)c1ccccn1 | inactive | inactive | – | –
COc1cc(NC(C)CCCN)c2ncccc2c1 (stereo not given) [PRIMAQUINE] | Active | – | – | IC50 [10]: 68 µM
CN(C)C/C=C(/c1cccc(Cl)c1)c1ccccn1 | inactive | inactive | inactive | –
CN(C)CC/C=C(/c1ccc(Cl)cc1)c1ccccn1 | inactive | inactive | inactive | –
CN(C)CCCCCC(c1ccc(Cl)cc1)c1ccccn1 (racemic) | inactive | inactive | inactive | –
CN(C)CCCC(c1cccnc1)c1cccc(Cl)c1 (racemic) | inactive | inactive | inactive | –
CC(CN1c2ccccc2Sc2ccccc21)N(C)C (stereo not given) [PROMETHAZINE] | Active | – | – | IC50 [10]: 85 µM
CN(C)CC/C=C(/c1cccc(Cl)c1)c1ccccn1 | inactive | inactive | inactive | –
CN(C)CCC(c1ccc(Cl)cc1)c1ccccn1 (stereo in doubt; form 2) | – | – | inactive | –
CN(C)CCCC(c1ccccn1)c1ccccc1Cl (racemic) | inactive | inactive | inactive | –
CN(C)CCCC(c1ccc(Cl)cc1)c1ccccn1 (racemic) | inactive | inactive | inactive | –
CN(C)CCCC(c1cccc(Cl)c1)c1ccccn1 (racemic) | inactive | inactive | inactive | fold change (FC) [4]: 2; Activity (Plasmodium falciparum [5]): 99%; Ratio IC50 (Plasmodium falciparum [9]): 0.27; IC50 [10]: 66 µM; Ratio IC50 (Plasmodium falciparum [11]): 0.35; fold change (FC) [6]: 2.7; Activity (Plasmodium falciparum [7]): 72%; Activity (Plasmodium falciparum [8]): 67%; Ratio IC50 (Plasmodium falciparum [12]): 0.95
CN(C)CCC/C=C(\c1ccc(Cl)cc1)c1ccccn1 | inactive | inactive | inactive | –
CN(C)CCC(c1ccc(Cl)cc1)c1ccccn1 (stereo in doubt; form 1) | Active | – | inactive | fold change (FC) [4]: 2; fold change (FC) [6]: 2.7
CN(C)CCC(c1ccc(Cl)cc1)c1ccccn1 (stereo in doubt; form 1) [CHLORPHENIRAMINE] | – | – | – | Activity (Plasmodium falciparum [5]): 97%; Ratio IC50 (Plasmodium falciparum [9]): 0.24; IC50 [10]: 54 µM; Ratio IC50 (Plasmodium falciparum [11]): 0.37; Activity (Plasmodium falciparum [7]): 76%; Activity (Plasmodium falciparum [8]): 78%; Ratio IC50 (Plasmodium falciparum [12]): 1.09
N#C/C=C(\c1ccccc1)c1ccccn1 | inactive | inactive | inactive | inhibition [4]: inactive; inhibition [6]: inactive
N#C/C=C(/c1ccccc1)c1ccccn1 | inactive | inactive | inactive | –
CN(C)CC/C=C(/c1ccccn1)c1ccccc1Cl | inactive | inactive | inactive | –
CN(C)CCCC(c1cccc(Cl)c1)c1cnccn1 (racemic) | inactive | inactive | inactive | –
CCN(CC)CCC(c1ccc(Cl)cc1)c1ccccn1 (racemic) | inactive | inactive | inactive | –
